Results taken from ChEMBL document CHEMBL3085739, “Design, synthesis, and biological evaluation of 2-oxo-3,4-dihydropyrimido[4,5-d]pyrimidinyl derivatives as new irreversible epidermal growth factor receptor inhibitors with improved pharmacokinetic properties” (J Med Chem, 2013).
In brackets after ≈: the same amount, converted by molar mass. Activity calls are given as the source filed them. The calls are words filed in the database; no cut-off is given here.

Legend:
[1] = biological target: T1, Epidermal growth factor receptor (Homo sapiens, UniProt P00533, L858R/T790M); experiment: Binding affinity to EGFR L858R/T790M double mutant (unknown origin)
[2] = Cmax in Sprague-Dawley rat at 25 mg/kg, po by LC/MS analysis; assay type: ADME, organism-based; design: dose 25 mg/kg, route oral; settings: in vivo
In short: (§1)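 Male Sprague-Dawley rats (180−220 g), n = 4 per route, single iv dose 5 mg/kg or oral gavage 25 mg/kg. Vehicle was 2% DMSO, 4% EtOH, 4% castor oil, 90% H2O. Orbital sinus blood was taken from 2 min to 72 h into heparinized tubes. Plasma levels were measured by LC/MS with propranolol internal standard and analysed by pharmacokinetic modelling.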

[3] = biological target: Tyrosine-protein kinase BTK (Homo sapiens) (UniProt Q06187); experiment: Binding affinity to BTK (unknown origin)
[4] = system: Mus musculus; experiment: Toxicity in SCID nude mouse xenografted with human NCI-H1975 cells assessed as mortality at 10 to 30 mg/kg, po qd after 14 days; assay type: organism-based; design: dose 10-30 mg/kg, route oral; settings: in vivo, 336 h
In short: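 SCID mice (six weeks old) implanted subcutaneously in the right flank with H1975 cells (2 × 10⁶/mouse). Once tumours averaged 200−300 mm³, animals were randomized (n = 5 per group) and given vehicle or drug orally once daily for 14 days. Vehicle: 1% DMSO, 5% EtOH, 15% castor oil, 79% H₂O, at 0.1 mL/20 g. Mice were watched for morbidity, and body weight was recorded every other day.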

[5] = Oral bioavailability in Sprague-Dawley rat at 25 mg/kg by LC/MS analysis; assay type: ADME, organism-based; settings: in vivo; in short: as §1
[6] = biological target: Proto-oncogene tyrosine-protein kinase receptor Ret (Homo sapiens) (UniProt P07949); experiment: Binding affinity to RET (unknown origin)
[7] = biological target: T1, Epidermal growth factor receptor; experiment: Inhibition of EGFR L858R/T790M double mutant (unknown origin) after 1.5 hrs by FRET-based Z'-Lyte assay; assay type: protein assay
[8] = system: NCI-H1975; experiment: Effect on EGFR protein level in human NCI-H1975 cells at 3 to 330 nM after 2 hrs by Western blotting analysis; assay type: functional, cell-based
In short: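 H1975 cells were grown 24 h, then treated for 2 h with DMSO or 3–330 nM compound. Lysates were sonicated, run on SDS-PAGE, blotted to PVDF, blocked in 5% BSA/TBST, and probed for phospho/total EGFR (pY1068), Akt and Erk1/2 (pT202/pY204) with peroxidase secondary antibodies. Blots are representative of three experiments.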

[9] = Antiproliferative activity against human H1299 cells expressing wild-type EGFR after 72 hrs by MTS assay; assay type: cell-based; settings: NCI-H1299, 72 h
In short: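 MTS proliferation assay: cells exposed to compound for 72 h at six concentrations (0.1 nM to 10 μM), each concentration run six times. Cell number per line set to give an absorbance of 0.5–1.2 at […]. IC50 from a nonlinear sigmoidal dose–response fit. Values are means of at least three independent experiments.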

[10] = system: NCI-H1975; experiment: Effect on GADPH protein level in human NCI-H1975 cells at 3 to 330 nM after 2 hrs by Western blotting analysis; assay type: functional, cell-based
[11] = system: NCI-H1975; experiment: Antiproliferative activity against human NCI-H1975 cells expressing EGFR L858R/T790M double mutant after 72 hrs by MTS assay; assay type: functional, cell-based; settings: NCI-H1975, 72 h
[12] = Thermodynamic aqueous solubility of the compound in PBS buffer at pH 6.8 after 24 hrs by HPLC analysis; assay type: physicochemical; settings: PBS buffer, pH 6.8; read-out: Therm_solubility
In short: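 Compound was shaken in aqueous buffer at pH 6.8 for 24 h at ambient temperature; dissolved concentration was measured by HPLC.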

[13] = biological target: T2, Tyrosine-protein kinase JAK3 (Homo sapiens) (UniProt P52333); experiment: Binding affinity to JAK3 (unknown origin)
T2 sequence (whole entry): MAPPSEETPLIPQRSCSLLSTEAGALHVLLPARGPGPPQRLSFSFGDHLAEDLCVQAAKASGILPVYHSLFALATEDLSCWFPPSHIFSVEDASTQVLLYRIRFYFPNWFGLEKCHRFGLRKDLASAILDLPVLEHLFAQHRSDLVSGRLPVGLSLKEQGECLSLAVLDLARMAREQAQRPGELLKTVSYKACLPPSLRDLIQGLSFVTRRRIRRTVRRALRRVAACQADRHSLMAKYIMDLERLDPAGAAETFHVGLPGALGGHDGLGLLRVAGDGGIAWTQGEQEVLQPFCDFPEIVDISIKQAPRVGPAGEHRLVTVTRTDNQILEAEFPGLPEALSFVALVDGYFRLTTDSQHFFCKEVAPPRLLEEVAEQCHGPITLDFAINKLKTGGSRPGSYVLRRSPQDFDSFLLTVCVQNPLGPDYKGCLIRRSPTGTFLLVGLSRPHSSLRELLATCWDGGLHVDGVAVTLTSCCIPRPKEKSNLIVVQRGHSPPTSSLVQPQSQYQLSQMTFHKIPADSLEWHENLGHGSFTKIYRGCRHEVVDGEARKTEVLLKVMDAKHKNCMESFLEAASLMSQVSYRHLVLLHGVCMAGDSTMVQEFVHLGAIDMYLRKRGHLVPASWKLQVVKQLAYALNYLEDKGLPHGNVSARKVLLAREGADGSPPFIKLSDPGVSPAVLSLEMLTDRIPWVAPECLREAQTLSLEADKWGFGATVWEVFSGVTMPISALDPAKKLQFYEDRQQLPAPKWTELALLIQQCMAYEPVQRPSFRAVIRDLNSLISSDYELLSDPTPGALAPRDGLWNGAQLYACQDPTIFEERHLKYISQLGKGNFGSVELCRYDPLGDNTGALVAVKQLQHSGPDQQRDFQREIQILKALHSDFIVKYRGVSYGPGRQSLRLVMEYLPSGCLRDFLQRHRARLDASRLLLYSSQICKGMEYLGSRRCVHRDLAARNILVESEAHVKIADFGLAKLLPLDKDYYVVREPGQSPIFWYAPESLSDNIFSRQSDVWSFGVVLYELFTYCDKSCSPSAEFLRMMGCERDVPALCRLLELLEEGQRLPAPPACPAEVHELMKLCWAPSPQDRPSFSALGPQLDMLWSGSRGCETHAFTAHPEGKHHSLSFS

[14] = system: Epidermal growth factor receptor (Homo sapiens), P00533 [L858R,T790M]; settings: NCI-H1975, 110 nM
Epidermal growth factor receptor (Homo sapiens), P00533 [L858R,T790M], sequence (P00533 whole entry T790M/L858R, looked up): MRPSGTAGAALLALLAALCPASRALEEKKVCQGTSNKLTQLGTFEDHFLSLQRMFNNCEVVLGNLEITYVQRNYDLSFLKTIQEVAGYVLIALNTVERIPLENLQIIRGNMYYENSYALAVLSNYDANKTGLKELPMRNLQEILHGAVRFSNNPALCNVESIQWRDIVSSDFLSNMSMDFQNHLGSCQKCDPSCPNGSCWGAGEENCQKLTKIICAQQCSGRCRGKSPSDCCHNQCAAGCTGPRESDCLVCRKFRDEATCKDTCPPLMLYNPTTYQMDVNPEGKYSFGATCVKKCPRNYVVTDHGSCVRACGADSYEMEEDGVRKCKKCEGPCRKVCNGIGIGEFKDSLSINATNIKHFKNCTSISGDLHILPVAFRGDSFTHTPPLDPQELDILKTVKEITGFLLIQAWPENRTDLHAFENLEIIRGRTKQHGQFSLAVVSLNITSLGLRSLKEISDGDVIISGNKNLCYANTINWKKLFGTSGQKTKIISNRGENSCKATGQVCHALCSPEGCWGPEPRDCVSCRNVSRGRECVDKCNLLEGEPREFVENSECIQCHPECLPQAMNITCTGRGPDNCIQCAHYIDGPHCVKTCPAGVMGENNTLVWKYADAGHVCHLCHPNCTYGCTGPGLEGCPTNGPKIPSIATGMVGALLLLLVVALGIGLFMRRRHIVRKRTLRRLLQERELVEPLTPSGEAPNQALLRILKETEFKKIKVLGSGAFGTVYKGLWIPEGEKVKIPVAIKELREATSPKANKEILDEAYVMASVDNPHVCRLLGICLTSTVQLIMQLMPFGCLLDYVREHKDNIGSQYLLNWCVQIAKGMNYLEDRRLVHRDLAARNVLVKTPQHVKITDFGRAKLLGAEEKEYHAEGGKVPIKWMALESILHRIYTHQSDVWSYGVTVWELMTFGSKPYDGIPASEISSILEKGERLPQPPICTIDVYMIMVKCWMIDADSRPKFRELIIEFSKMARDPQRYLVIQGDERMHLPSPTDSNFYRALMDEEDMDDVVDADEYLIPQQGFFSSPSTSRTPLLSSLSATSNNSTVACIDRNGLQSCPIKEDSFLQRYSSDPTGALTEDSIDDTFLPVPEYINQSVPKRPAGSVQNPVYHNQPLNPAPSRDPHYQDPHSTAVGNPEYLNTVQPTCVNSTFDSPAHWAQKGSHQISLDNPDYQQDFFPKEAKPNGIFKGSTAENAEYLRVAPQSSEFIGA

T1 sequence (P00533 25-1210 T790M/L858R limits assumed): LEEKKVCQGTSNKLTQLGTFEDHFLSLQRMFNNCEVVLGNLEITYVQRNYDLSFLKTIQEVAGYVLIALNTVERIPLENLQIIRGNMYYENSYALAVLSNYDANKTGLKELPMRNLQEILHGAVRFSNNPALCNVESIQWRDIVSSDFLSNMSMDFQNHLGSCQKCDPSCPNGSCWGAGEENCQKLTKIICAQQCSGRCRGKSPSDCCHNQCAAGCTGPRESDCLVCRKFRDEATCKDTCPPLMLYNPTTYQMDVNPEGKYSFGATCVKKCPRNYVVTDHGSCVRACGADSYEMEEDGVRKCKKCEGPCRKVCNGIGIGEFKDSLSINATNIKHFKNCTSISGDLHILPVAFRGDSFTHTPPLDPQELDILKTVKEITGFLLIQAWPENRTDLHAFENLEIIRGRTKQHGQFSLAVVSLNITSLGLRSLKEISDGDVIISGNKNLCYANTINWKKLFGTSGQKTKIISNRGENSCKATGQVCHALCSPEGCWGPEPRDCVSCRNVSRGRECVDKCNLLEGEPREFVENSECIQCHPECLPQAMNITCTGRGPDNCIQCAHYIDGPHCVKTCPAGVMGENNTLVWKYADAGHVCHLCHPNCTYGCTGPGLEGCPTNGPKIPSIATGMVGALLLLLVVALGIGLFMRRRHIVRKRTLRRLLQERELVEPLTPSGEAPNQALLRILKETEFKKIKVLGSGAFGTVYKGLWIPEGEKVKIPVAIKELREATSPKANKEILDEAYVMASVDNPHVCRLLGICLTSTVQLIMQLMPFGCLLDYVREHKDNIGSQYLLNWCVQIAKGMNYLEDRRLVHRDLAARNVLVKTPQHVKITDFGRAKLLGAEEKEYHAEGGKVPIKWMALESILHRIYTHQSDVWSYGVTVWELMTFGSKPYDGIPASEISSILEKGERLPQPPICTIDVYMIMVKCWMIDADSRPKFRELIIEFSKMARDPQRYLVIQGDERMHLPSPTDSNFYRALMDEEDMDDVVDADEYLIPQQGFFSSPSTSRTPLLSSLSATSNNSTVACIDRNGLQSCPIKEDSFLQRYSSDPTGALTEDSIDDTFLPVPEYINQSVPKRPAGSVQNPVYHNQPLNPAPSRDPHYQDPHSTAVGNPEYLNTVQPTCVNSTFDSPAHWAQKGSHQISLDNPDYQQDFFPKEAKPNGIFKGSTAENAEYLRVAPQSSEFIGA
Proto-oncogene tyrosine-protein kinase receptor Ret (Homo sapiens), sequence (P07949 whole entry): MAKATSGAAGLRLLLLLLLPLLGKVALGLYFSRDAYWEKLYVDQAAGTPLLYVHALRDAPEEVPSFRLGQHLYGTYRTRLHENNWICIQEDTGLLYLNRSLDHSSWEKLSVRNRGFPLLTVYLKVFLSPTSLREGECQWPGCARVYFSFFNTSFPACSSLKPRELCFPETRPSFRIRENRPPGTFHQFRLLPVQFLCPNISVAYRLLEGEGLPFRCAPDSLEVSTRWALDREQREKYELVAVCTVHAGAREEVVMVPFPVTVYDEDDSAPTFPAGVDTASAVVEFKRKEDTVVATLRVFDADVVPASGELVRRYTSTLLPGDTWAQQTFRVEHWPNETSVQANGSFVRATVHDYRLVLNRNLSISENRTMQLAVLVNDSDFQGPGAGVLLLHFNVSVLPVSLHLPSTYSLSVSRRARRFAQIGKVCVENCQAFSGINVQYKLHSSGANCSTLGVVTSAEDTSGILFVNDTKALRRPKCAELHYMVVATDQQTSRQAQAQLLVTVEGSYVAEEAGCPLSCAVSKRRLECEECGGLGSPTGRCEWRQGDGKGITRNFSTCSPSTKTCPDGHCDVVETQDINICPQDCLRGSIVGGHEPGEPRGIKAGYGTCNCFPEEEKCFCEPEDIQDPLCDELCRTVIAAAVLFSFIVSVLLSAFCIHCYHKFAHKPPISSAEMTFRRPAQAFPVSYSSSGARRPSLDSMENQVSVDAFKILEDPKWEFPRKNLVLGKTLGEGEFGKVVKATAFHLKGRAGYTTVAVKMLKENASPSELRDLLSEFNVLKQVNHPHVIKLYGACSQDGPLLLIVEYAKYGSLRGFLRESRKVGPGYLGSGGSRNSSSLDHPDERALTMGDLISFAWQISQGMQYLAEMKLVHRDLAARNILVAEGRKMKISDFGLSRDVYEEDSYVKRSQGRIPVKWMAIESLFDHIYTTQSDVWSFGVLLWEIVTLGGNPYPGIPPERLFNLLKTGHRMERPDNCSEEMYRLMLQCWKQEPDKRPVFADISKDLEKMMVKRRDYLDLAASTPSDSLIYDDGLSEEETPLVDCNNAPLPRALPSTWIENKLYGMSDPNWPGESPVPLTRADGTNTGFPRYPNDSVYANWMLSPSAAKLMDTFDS
Tyrosine-protein kinase BTK (Homo sapiens), sequence (Q06187 whole entry): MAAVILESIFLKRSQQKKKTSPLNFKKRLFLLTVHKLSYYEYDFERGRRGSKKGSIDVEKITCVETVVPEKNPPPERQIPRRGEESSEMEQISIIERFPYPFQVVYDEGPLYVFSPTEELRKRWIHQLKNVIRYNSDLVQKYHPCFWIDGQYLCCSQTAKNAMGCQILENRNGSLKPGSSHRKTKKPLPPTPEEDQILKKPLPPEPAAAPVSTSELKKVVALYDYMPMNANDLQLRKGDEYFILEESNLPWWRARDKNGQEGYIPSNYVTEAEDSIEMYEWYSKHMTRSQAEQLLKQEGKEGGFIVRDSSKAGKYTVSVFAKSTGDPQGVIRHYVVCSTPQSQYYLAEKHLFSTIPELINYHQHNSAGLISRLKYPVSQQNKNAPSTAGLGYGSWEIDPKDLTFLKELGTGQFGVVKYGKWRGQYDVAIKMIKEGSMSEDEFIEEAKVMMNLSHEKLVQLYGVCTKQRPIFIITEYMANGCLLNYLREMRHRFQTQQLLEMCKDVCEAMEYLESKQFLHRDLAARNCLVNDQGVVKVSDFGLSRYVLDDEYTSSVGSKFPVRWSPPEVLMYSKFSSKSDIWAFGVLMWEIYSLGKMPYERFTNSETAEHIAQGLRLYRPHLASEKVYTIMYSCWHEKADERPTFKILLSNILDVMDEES

**Q.** Which Kd [1] does the source give for `C=CC(=O)N1CC[C@H](N2C(=O)N(c3ccccc3)Cc3cnc(Nc4ccc(N5CCN(C)CC5)c(C)c4)nc32)C1` here?
**A.** 1.4 nM

**Q.** What about the Cmax [2] of the same compound?
**A.** 1040 ng/mL

**Q.** What about the Activity [3] of the same compound?
**A.** Active

**Q.** And the Activity [4]?
**A.** Non-toxic

**Q.** What about the bioavailability [5] of the same compound?
**A.** 30%

**Q.** What about the Activity [6] of the same compound?
**A.** Active

**Q.** What about the IC50 [7] of the same compound?
**A.** 9.2 nM

**Q.** And the Activity [8]?
**A.** inactive

**Q.** And the IC50 [9]?
**A.** 5100 nM

**Q.** And the Activity [10]?
**A.** inactive

**Q.** What about the IC50 [11] of the same compound?
**A.** 47 nM

**Q.** What about the solubility thermodynamic at 24 h [12] of the same compound?
**A.** 1270 µg/mL (≈ 2290 µM)

**Q.** What about the Activity [13] of the same compound?
**A.** Active

**Q.** And the inhibition [14]?
**A.** Active
